Test results published in ChEMBL document CHEMBL1131417, “Characterization of novel N,N'-disubstituted piperazines as sigma receptor ligands” (J Med Chem, 1998).

Assays:
Sigma 2 receptor [1] = assay: Binding affinity was tested against sigma-2 receptor in presence of dextrallorphan in rat liver membranes; NA =data not available; type: cell membranes, Membrane
Outline: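 Rat liver membranes (160 μg protein) were incubated with 5 nM [3H]DTG plus 1 μM dextrallorphan to mask σ-1 sites, in Tris-HCl pH 8.0, for 120 min at 25 °C. Twelve competitor concentrations spanned 0.05–10 000 nM or 0.5–100 000 nM. IC50 from curve fitting was converted to Ki by Cheng-Prusoff. Values are the mean ± SEM of 2–3 experiments, each run in duplicate.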

Sigma 2 receptor [2] = assay: Binding affinity was tested against sigma-2 receptor site in presence of dextrallorphan in rat liver membranes.; type: cell membranes, Membrane
Outline: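 Rat liver membranes (160 μg protein) incubated with 5 nM [3H]DTG plus 1 μM dextrallorphan to mask σ-1 sites, in Tris-HCl pH 8.0, 120 min at 25 °C. Twelve competitor concentrations spanning 0.05–10 000 nM or 0.5–100 000 nM. IC50 from iterative curve fit, converted to apparent Ki by Cheng–Prusoff. Mean ± SEM of 2–3 experiments, each in duplicate.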

Row | Compound | Ki (Sigma 2 receptor [1]) | Ki (Sigma 2 receptor [2]) [nM]
1 | COc1cccc(CCN2CCN(C(=O)Cc3cccc(OC)c3)CC2)c1 | Not Active | –
2 | Nc1ccc(CCN2CCN(CCCc3ccccc3)CC2)cc1 | – | 14
3 | Nc1cccc(CCN2CCN(CCCc3ccccc3)CC2)c1 | – | 37
4 | O=C(Cc1cccc([N+](=O)[O-])c1)N1CCN(CCCc2ccccc2)CC1 | – | 65
5 | COc1ccc(CCN2CCN(CCCc3ccccc3)CC2)cc1 | – | 29
6 | COc1ccccc1CCN1CCN(C(=O)Cc2ccccc2OC)CC1 | – | > 10
7 | NCCN1CCN(CCCc2ccccc2)CC1 | – | 188
8 | O=[N+]([O-])c1ccc(CCN2CCN(CCCc3ccccc3)CC2)cc1 | – | 25
9 | COc1ccccc1CCN1CCN(CCCc2ccccc2)CC1 | – | 7.5
10 | O=[N+]([O-])c1cccc(CCN2CCN(CCCc3ccccc3)CC2)c1 | – | 9.4
11 | NCCC(=O)N1CCN(CCCc2ccccc2)CC1 | – | 1780
12 | COc1ccccc1CCN1CCN(CCc2ccccc2OC)CC1 | – | 17
13 | COc1ccc(CCN2CCN(CCc3ccc(OC)cc3)CC2)cc1 | – | 99
14 | NCCCCN1CCN(CCCc2ccccc2)CC1 | – | 999
15 | Clc1ccc(CCN2CCN(CCCc3ccccc3)CC2)cc1Cl | – | 39
16 | Nc1ccccc1CCN1CCN(CCCc2ccccc2)CC1 | – | 18

Row | Compound | Ki (Sigma 2 receptor [1]) | Ki (Sigma 2 receptor [2]) [nM]
17 | COc1ccc(CC(=O)N2CCN(CCCc3ccccc3)CC2)cc1 | – | 464
18 | O=C(Cc1ccc([N+](=O)[O-])cc1)N1CCN(CCCc2ccccc2)CC1 | – | 167
19 | O=C(Cc1ccccc1[N+](=O)[O-])N1CCN(CCCc2ccccc2)CC1 | – | 76
20 | NCCCC(=O)N1CCN(CCCc2ccccc2)CC1 | – | 3840
21 | COc1cccc(CC(=O)N2CCN(CCCc3ccccc3)CC2)c1 | – | 206
22 | O=[N+]([O-])c1ccccc1CCN1CCN(CCCc2ccccc2)CC1 | – | 4.9
23 | O=C(Cc1ccc(Cl)c(Cl)c1)N1CCN(CCCc2ccccc2)CC1 | – | 78
24 | COc1ccc(CCN2CCN(C(=O)Cc3ccc(OC)cc3)CC2)cc1 | – | 744
25 | COc1ccccc1CC(=O)N1CCN(CCCc2ccccc2)CC1 | – | 294
26 | CC(C)(C)OC(=O)NCCCC(=O)N1CCN(CCCc2ccccc2)CC1 | – | 126
27 | NCCCN1CCN(CCCc2ccccc2)CC1 | – | 2000
28 | COc1cccc(CCN2CCN(CCCc3ccccc3)CC2)c1 | – | 10
29 | CC(C)(C)OC(=O)NCCC(=O)N1CCN(CCCc2ccccc2)CC1 | – | 4560
30 | COc1cccc(CCN2CCN(CCc3cccc(OC)c3)CC2)c1 | – | 29
31 | NCC(=O)N1CCN(CCCc2ccccc2)CC1 | – | 303
